“And” between values parts separate entries of the source, which are not always exact repeats. Identical values can stand only once. The source made the active and inactive calls.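 The calls were made as follows: active = VEGF mRNA rise whose fitted curve reaches 40% activation within the highest concentration tested on that sample; inactive = the rest, including effects opposite to expected.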

One experiment concerns U2OS VEGF mRNA induction, RT-PCR. In words: activators raising VEGF transcript levels – cell-based, U2OS, RT-PCR, dry powder, set 2, orthogonal assay for HIF pathway activator project, dose response (AID 493238).
Details: not given
The gist of the method: (§1)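 Assay system: human U2OS osteosarcoma cells, endogenous VEGF-A mRNA; Quantity: 2,000 U2OS cells per well; Times: 24 h pre-growth at 37 °C, 24 h compound treatment; Detection: duplex TaqMan RT-qPCR (FAM VEGF-A, VIC beta-actin), 40 cycles, post-lysis; Doses: duplicate dose-response pinning.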
In the case of `CCCCNC(=O)c1cc(-c2ccccc2)on1`, the AC40 is 14.6 µM.

Consider `Cn1c(-c2ccccc2)cnc1NC(=O)c1cc(-c2ccccc2)on1`, for which the AC40 is 35.2 µM.

With `CC(C)(C)CCNC(=O)c1cc(-c2ccccc2)on1`, the AC40 is > 38 µM (inactive).

On to `Cc1ccc(Nc2nc(-c3ccccn3)nnc2-c2ccccc2)cn1`, for which the AC40 was 6.12 µM.

`Oc1ccc(CN2CCc3ccccc3C2)c2cccnc12`: the AC40 was 5.31 µM and 5.35 µM.

For the compound `Cc1cccc(Nc2nc(-c3ccccn3)nnc2-c2ccccc2)n1`, the AC40 is 2.98 µM.

Consider `C[C@@H](Nc1nc(-c2ccccn2)nnc1-c1ccccc1)c1ccccc1`, for which the AC40 is 2.22 µM.

As for `C[C@H](Nc1nc(-c2ccccn2)nnc1-c1ccccc1)C1CCCCC1`, the AC40 is 1.39 µM.

Consider `O=C(NC1CCc2ccccc2C1)c1cc(-c2ccccc2)on1` (configuration not stated), for which the AC40 is > 38 µM (inactive).

For `c1ccc(-c2nnc(Nc3nc(-c4ccccn4)nnc3-c3ccccc3)s2)cc1`, the AC40 is 1.3 µM.

For the compound `Oc1ccc(CNC2Cc3ccccc3C2)c2cccnc12`, the AC40 is 10.7 µM.

`O=C(Nc1cn2ccccc2n1)c1cc(-c2ccccc2)on1`: the AC40 was 18.6 µM.

`c1ccc(-c2nnc(-c3ccccn3)nc2N2CCN(c3ccncc3)CC2)cc1`: the AC40 was 2.12 µM.

Consider `Clc1cccc(CNc2nc(-c3ccccn3)nnc2-c2ccccc2)c1`, for which the AC40 is 0.87 µM.

With `c1ccc(-c2csc(Nc3nc(-c4ccccn4)nnc3-c3ccccc3)n2)cc1`, the AC40 was 0.597 µM.

As for `CC(Nc1nc(-c2ccccn2)nnc1-c1ccccc1)c1ccccc1` (configuration not stated), the AC40 was 1.37 µM.

Turning to `O=C(NCCCn1ccnc1)c1cc(-c2ccccc2)on1`, the AC40 is 10.7 µM.

`O=C(NCCCO)c1cc(-c2ccccc2)on1`: the AC40 is 11.5 µM.

Take `O=C(NCCCN1CCOCC1)c1cc(-c2ccccc2)on1`: the AC40 was 23 µM.

In the case of `Cc1ccccc1CNc1nc(-c2ccccn2)nnc1-c1ccccc1`, the AC40 was 1.02 µM.

In the case of `c1ccc(-c2nnc(-c3ccccn3)nc2NCC2CCCCC2)cc1`, the AC40 was 1.3 µM.

As for `N#CC1(c2ccccc2)CCN(Cc2ccc(O)c3ncccc23)CC1`, the AC40 was 28.3 µM.

Take `c1ccc(-c2nnc(-c3ccccn3)nc2N2CCC(N3CCOCC3)CC2)cc1`: the AC40 is 6.52 µM.

Consider `c1ccc(-c2nnc(-c3ccccn3)nc2Nc2cnc3ccccc3n2)cc1`, for which the AC40 is 1.1 µM.

Consider `c1ccc(-c2nnc(-c3ccccn3)nc2N2CCC(C3CCCCC3)C2)cc1` (configuration not stated), for which the AC40 is 0.843 µM.

For the compound `c1ccc(-c2nnc(-c3ccccn3)nc2Nc2nc3ccccc3s2)cc1`, the AC40 was 0.51 µM.

`COc1ccc(CNc2nc(-c3ccccn3)nnc2-c2ccccc2)cc1`: the AC40 is 1.92 µM.

As to `Oc1ccc(CNC2CCc3ccccc32)c2cccnc12` (configuration not stated), the AC40 is 35.1 µM.

With `OCC1CCN(c2nc(-c3ccccn3)nnc2-c2ccccc2)CC1`, the AC40 was 10.5 µM.

Take `c1ccc(-c2nnc(-c3ccccn3)nc2NCCc2ccccn2)cc1`: the AC40 is 5.54 µM.

For the compound `COc1ccccc1N1CCN(Cc2ccc(O)c3ncccc23)CC1`, the AC40 is 0.519 µM.

Take `CN(C)c1nc(-c2ccccn2)nnc1-c1ccccc1`: the AC40 is 8.23 µM.

`O=C(c1cc(-c2ccccc2)on1)N1CCN(c2ccncc2)CC1`: the AC40 was > 38 µM (inactive).

`c1ccc(-c2nnc(-c3ccccn3)nc2NCC2CCOCC2)cc1`: the AC40 was 7.58 µM.

As for `c1ccc(-c2cccc(CNc3nc(-c4ccccn4)nnc3-c3ccccc3)c2)cc1`, the AC40 is 0.601 µM.

`C[C@@H](Nc1nc(-c2ccccn2)nnc1-c1ccccc1)C1CCCCC1`: the AC40 is 0.571 µM.

As to `c1ccc(CCNc2nc(-c3ccccn3)nnc2-c2ccccc2)cc1`, the AC40 was 4.92 µM.

In the case of `COc1cccc(CNc2nc(-c3ccccn3)nnc2-c2ccccc2)c1`, the AC40 is 1.78 µM.

`O=C(NCCN1CCOCC1)c1cc(-c2ccccc2)on1`: the AC40 was 28.8 µM.

In the case of `O=C(NCC1CC1)c1cc(-c2ccccc2)on1`, the AC40 is 17.2 µM.

Turning to `CN1CCN(c2nc(-c3ccccn3)nnc2-c2ccccc2)CC1`, the AC40 was 5.95 µM.

On to `CC(C)(C)c1ccc(CNc2nc(-c3ccccn3)nnc2-c2ccccc2)cc1`, for which the AC40 was 0.397 µM.

As to `c1ccc(-c2nnc(-c3ccccn3)nc2NCCCN2CCOCC2)cc1`, the AC40 is 6.5 µM.

As to `c1ccc(CNc2nc(-c3ccccn3)nnc2-c2ccccc2)cc1`, the AC40 was 1.6 µM.

In the case of `CC1CN(Cc2ccc(O)c3ncccc23)CC(C)O1` (configuration not stated), the AC40 was 9.15 µM.

As for `c1ccc(-c2nnc(-c3ccccn3)nc2NCc2cccnc2)cc1`, the AC40 was 2.84 µM.

For the compound `OCC1CCN(Cc2ccc(O)c3ncccc23)CC1`, the AC40 was 3.56 µM.

`O=C(NCCCCO)c1cc(-c2ccccc2)on1`: the AC40 was 5.01 µM.

For the compound `c1ccc(-c2nnc(-c3ccccn3)nc2NCC2CC2)cc1`, the AC40 is 2.4 µM.

In the case of `Cn1c(-c2ccccc2)cnc1Nc1nc(-c2ccccn2)nnc1-c1ccccc1`, the AC40 is 3.33 µM.

Take `c1ccc(-c2nnc(-c3ccccn3)nc2NCc2ccccn2)cc1`: the AC40 was 4.53 µM.

Turning to `c1ccc(-c2cnc(Nc3nc(-c4ccccn4)nnc3-c3ccccc3)s2)cc1`, the AC40 is 0.4 µM.

Consider `Cc1ccc(CNc2nc(-c3ccccn3)nnc2-c2ccccc2)cc1`, for which the AC40 was 0.892 µM.

As for `O=C(Nc1ncc2ccccc2n1)c1cc(-c2ccccc2)on1`, the AC40 is 36.2 µM.

On to `c1ccc(-c2ccc(CNc3nc(-c4ccccn4)nnc3-c3ccccc3)cc2)cc1`, for which the AC40 was 0.303 µM.

`Cc1cccc(CNc2nc(-c3ccccn3)nnc2-c2ccccc2)c1`: the AC40 is 1.45 µM.

Consider `Cc1ccc(CNc2nc(-c3ccccn3)nnc2-c2ccccc2)cc1C`, for which the AC40 was 0.772 µM.

For the compound `CC(C)(C)OC(=O)N1CCN(Cc2ccc(O)c3ncccc23)CC1`, the AC40 is 10.2 µM.

Take `c1ccc(-c2nnc(-c3ccccn3)nc2N2CCC(c3ccccc3)C2)cc1` (configuration not stated): the AC40 is 1.52 µM.

In the case of `CC(C)(C)CCNc1nc(-c2ccccn2)nnc1-c1ccccc1`, the AC40 was 0.768 µM and 0.974 µM.

Take `Oc1ccc(CN2CCC3CCCCC3C2)c2cccnc12` (configuration not stated): the AC40 is 3.2 µM.

As to `C=CCNc1nc(-c2ccccn2)nnc1-c1ccccc1`, the AC40 is 4.47 µM.

As for `OCCCNc1nc(-c2ccccn2)nnc1-c1ccccc1`, the AC40 was 8.34 µM.

As to `Oc1ccc(CN2CCC(Cc3ccccc3)CC2)c2cccnc12`, the AC40 was 6.76 µM.

In the case of `c1ccc(-c2nnc(-c3ccccn3)nc2NCCN2CCOCC2)cc1`, the AC40 was 8.15 µM.

Test system in another experiment: not listed separately
Described as above. As to conditions: U2OS VEGF mRNA induction, RT-PCR; at 38 µM (top of the series). The essentials:
as §1
For the compound `O=C(NCc1ccccc1)c1cc(-c2ccccc2)on1`, the activation was -10.1% (inactive).

`CN(C)CCNC(=O)c1cc(-c2ccccc2)on1`: the activation was 5.67% (inactive).

For `O=C(c1cc(-c2ccccc2)on1)N1CCC(N2CCOCC2)CC1`, the activation was 2.34% (inactive).

For `Cc1ccc(CNC(=O)c2cc(-c3ccccc3)on2)cc1`, the activation is 8.66% (inactive).

Consider `Cn1c(NC(=O)c2cc(-c3ccccc3)on2)nc2ccccc21`, for which the activation is -9.2% (inactive).

Regarding `O=C(c1cc(-c2ccccc2)on1)N1CCC(CO)CC1`, the activation was 9.68% (inactive).

For `Cc1cccc(CNC(=O)c2cc(-c3ccccc3)on2)c1`, the activation was 8.64% (inactive).

`O=C(Nc1ncc(-c2ccccc2)o1)c1cc(-c2ccccc2)on1`: the activation is -1.45% (inactive).

Turning to `O=C(Nc1nc(-c2ccccc2)cs1)c1cc(-c2ccccc2)on1`, the activation is -5.33% (inactive).

On to `O=C(Nc1ccc2ccccc2n1)c1cc(-c2ccccc2)on1`, for which the activation is 4.54% (inactive).

For the compound `O=C(Nc1cnc2ccccc2c1)c1cc(-c2ccccc2)on1`, the activation is -1.59% (inactive).

`Cc1ccc(NC(=O)c2cc(-c3ccccc3)on2)cn1`: the activation was 4.7% (inactive).

In the case of `CN1CCN(C(=O)c2cc(-c3ccccc3)on2)CC1`, the activation is 5.56% (inactive).

With `O=C(c1cc(-c2ccccc2)on1)N1CCc2cccnc21`, the activation was 5.33% (inactive).

For `O=C(NCC1CCCCC1)c1cc(-c2ccccc2)on1`, the activation was -2.71% (inactive).

Take `O=C(c1cc(-c2ccccc2)on1)N1CCC(N2CCCC2)CC1`: the activation is 13.9% (inactive).

Turning to `Cc1ccccc1CNC(=O)c1cc(-c2ccccc2)on1`, the activation was 35.3% (inactive).

Consider `O=C(Nc1nc2ccccc2s1)c1cc(-c2ccccc2)on1`, for which the activation was 18.7% (inactive).

`O=C(Nc1nnc(-c2ccccc2)s1)c1cc(-c2ccccc2)on1`: the activation is -3.69% (inactive).

Regarding `O=C(NC1Cc2ccccc2C1)c1cc(-c2ccccc2)on1`, the activation is 2.5% (inactive).

For the compound `Cc1cccc(NC(=O)c2cc(-c3ccccc3)on2)n1`, the activation is 16.6% (inactive).

For `O=C(NCCN1CCCCC1)c1cc(-c2ccccc2)on1`, the activation was -5.63% (inactive).
